Measurements from ChEMBL document CHEMBL1133607, “Nonpeptide analogues of dynorphin A(1-8): design, synthesis, and pharmacological evaluation of kappa-selective agonists” (J Med Chem, 2000).

These molecules were tested against Mu-type opioid receptor (Rattus norvegicus, UniProt P33535) (assay: Displacement of [3H]diprenorphine from opioid receptor mu 1 on crude membrane fractions obtained from whole rat brain (minus cerebellum)).
Format: tissue-based
How it was run: (§1)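 Rat whole-brain (minus cerebellum) crude membranes, 1 mg protein/tube, in 50 mM Tris-HCl pH 7.4 with aprotinin, leupeptin and bacitracin. […] U50,488 and DADLE (300 nM each) saturate κ and δ sites; 1 µM DAMGO defines nonspecific binding. Compounds tested at 10^-11 to 10^-5 M. Ki values are the mean of three experiments in duplicate.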

Sequence of Mu-type opioid receptor (P33535 whole entry): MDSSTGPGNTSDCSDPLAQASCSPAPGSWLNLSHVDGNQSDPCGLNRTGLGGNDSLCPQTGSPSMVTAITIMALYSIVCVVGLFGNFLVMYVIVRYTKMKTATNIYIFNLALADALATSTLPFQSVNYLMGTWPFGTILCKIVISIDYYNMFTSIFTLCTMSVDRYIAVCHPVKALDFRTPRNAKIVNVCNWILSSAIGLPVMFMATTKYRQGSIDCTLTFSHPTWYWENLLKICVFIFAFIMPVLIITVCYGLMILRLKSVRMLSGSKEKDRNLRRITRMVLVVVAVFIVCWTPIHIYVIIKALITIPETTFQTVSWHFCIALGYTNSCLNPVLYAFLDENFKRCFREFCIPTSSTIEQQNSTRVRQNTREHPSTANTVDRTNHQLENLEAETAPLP

Question: For `CCCCC(=N)NCCCNC(=O)C(CC(C)C)NC(=O)CNC(=O)[C@]1(c2ccccc2)CC1CN1CC[C@@]2(C)c3cc(O)ccc3CC1C2C` (some centres undefined), which Ki is on record?
Answer: 3.46 µM

Question: Which Ki does the source give for `CCCCC(=N)NCCCNC(=O)C(CC(C)C)NC(=O)[C@]1(c2ccccc2)CC1CN1CC[C@@]2(C)c3cc(O)ccc3CC1C2C` (some centres undefined) here?
Answer: 2.23 µM

Question: For `CC[C@H](C)[C@H](NC(=O)[C@H](CCCN=C(N)N)NC(=O)[C@H](CCCN=C(N)N)NC(=O)[C@]1(c2ccccc2)C[C@@H]1CN1CC[C@@]2(C)c3cc(O)ccc3CC1C2C)C(=O)OC` (some centres undefined), which Ki is on record?
Answer: 4.6 µM

Question: `CCCCC(=N)NCCCCCNC(=O)C(CC(C)C)NC(=O)[C@]1(c2ccccc2)CC1CN1CC[C@@]2(C)c3cc(O)ccc3CC1C2C` (some centres undefined) was tested. Which Ki did it give?
Answer: 2.38 µM

Question: `CCCC(=N)NCCCCCNC(=O)C(CC(C)C)NC(=O)[C@]1(c2ccccc2)CC1CN1CC[C@@]2(C)c3cc(O)ccc3CC1C2C` (some centres undefined) was tested. Which Ki did it give?
Answer: 2 µM

Question: How did the Ki turn out when `CC(C)CC(NC(=O)CNC(=O)[C@]1(c2ccccc2)CC1CN1CC[C@@]2(C)c3cc(O)ccc3CC1C2C)C(=O)NCCCCCCN` (some centres undefined) was run?
Answer: 8.07 µM

Question: How did the Ki turn out when `CC(C)CC(NC(=O)CNC(=O)[C@]1(c2ccccc2)CC1CN1CC[C@@]2(C)c3cc(O)ccc3CC1C2C)C(=O)NCCCNC(=N)N` (some centres undefined) was run?
Answer: 9.24 µM

Question: Which Ki does the source give for `CCCC(=N)NCCCNC(=O)C(CC(C)C)NC(=O)CNC(=O)[C@]1(c2ccccc2)CC1CN1CC[C@@]2(C)c3cc(O)ccc3CC1C2C` (some centres undefined) here?
Answer: 10.7 µM

Question: For `CCC(=N)NCCCCCNC(=O)C(CC(C)C)NC(=O)[C@]1(c2ccccc2)CC1CN1CC[C@@]2(C)c3cc(O)ccc3CC1C2C` (some centres undefined), which Ki is on record?
Answer: 2.21 µM

Question: `CCCCC(=N)NCCCCNC(=O)C(CC(C)C)NC(=O)[C@]1(c2ccccc2)CC1CN1CC[C@@]2(C)c3cc(O)ccc3CC1C2C` (some centres undefined) was tested. Which Ki did it give?
Answer: 2.13 µM

What follows are molecules tested against Kappa-type opioid receptor (Cavia porcellus, UniProt P41144) (assay: Displacement of [3H]-U-69,593 from Opioid receptor kappa 1 in guinea pig cerebellar.).
Sequence of Kappa-type opioid receptor (P41144 whole entry): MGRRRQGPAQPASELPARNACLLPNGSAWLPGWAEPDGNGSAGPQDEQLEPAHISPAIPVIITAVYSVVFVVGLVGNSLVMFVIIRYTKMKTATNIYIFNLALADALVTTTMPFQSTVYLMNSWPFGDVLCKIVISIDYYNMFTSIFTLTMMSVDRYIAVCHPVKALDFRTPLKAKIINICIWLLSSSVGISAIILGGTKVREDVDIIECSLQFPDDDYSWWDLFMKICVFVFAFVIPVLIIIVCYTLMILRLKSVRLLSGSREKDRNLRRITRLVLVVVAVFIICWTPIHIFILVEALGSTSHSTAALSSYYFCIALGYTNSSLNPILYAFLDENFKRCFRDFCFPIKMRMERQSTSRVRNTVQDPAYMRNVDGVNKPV

Question: How did the Ki turn out when `CCCCC(=N)NCCCNC(=O)C(CC(C)C)NC(=O)CNC(=O)[C@]1(c2ccccc2)CC1CN1CC[C@@]2(C)c3cc(O)ccc3CC1C2C` (some centres undefined) was run?
Answer: 0.018 µM

Question: With `CCCCC(=N)NCCCNC(=O)C(CC(C)C)NC(=O)[C@]1(c2ccccc2)CC1CN1CC[C@@]2(C)c3cc(O)ccc3CC1C2C` (some centres undefined) as the molecule, how does the Ki read?
Answer: 0.139 µM

Question: Which Ki does the source give for `CC[C@H](C)[C@H](NC(=O)[C@H](CCCN=C(N)N)NC(=O)[C@H](CCCN=C(N)N)NC(=O)[C@]1(c2ccccc2)C[C@@H]1CN1CC[C@@]2(C)c3cc(O)ccc3CC1C2C)C(=O)OC` (some centres undefined) here?
Answer: 0.0784 µM

Question: Which Ki does the source give for `CCCCC(=N)NCCCCCNC(=O)C(CC(C)C)NC(=O)[C@]1(c2ccccc2)CC1CN1CC[C@@]2(C)c3cc(O)ccc3CC1C2C` (some centres undefined) here?
Answer: 0.0981 µM

Question: `CCCC(=N)NCCCCCNC(=O)C(CC(C)C)NC(=O)[C@]1(c2ccccc2)CC1CN1CC[C@@]2(C)c3cc(O)ccc3CC1C2C` (some centres undefined) was tested. Which Ki did it give?
Answer: 0.156 µM

Question: `CC(C)CC(NC(=O)CNC(=O)[C@]1(c2ccccc2)CC1CN1CC[C@@]2(C)c3cc(O)ccc3CC1C2C)C(=O)NCCCCCCN` (some centres undefined) was tested. Which Ki did it give?
Answer: 0.0796 µM

Question: Which Ki does the source give for `CC(C)CC(NC(=O)CNC(=O)[C@]1(c2ccccc2)CC1CN1CC[C@@]2(C)c3cc(O)ccc3CC1C2C)C(=O)NCCCNC(=N)N` (some centres undefined) here?
Answer: 0.0725 µM

Question: How did the Ki turn out when `CCCC(=N)NCCCNC(=O)C(CC(C)C)NC(=O)CNC(=O)[C@]1(c2ccccc2)CC1CN1CC[C@@]2(C)c3cc(O)ccc3CC1C2C` (some centres undefined) was run?
Answer: 0.0808 µM

Question: For `CCC(=N)NCCCCCNC(=O)C(CC(C)C)NC(=O)[C@]1(c2ccccc2)CC1CN1CC[C@@]2(C)c3cc(O)ccc3CC1C2C` (some centres undefined), which Ki is on record?
Answer: 0.149 µM

Question: How did the Ki turn out when `CCCCC(=N)NCCCCNC(=O)C(CC(C)C)NC(=O)[C@]1(c2ccccc2)CC1CN1CC[C@@]2(C)c3cc(O)ccc3CC1C2C` (some centres undefined) was run?
Answer: 0.116 µM

What follows are molecules tested against Opioid receptors; mu & kappa (UniProt P41145+P35372) (assay: Ratio of affinity towards mu and kappa opioid receptors).
Sequence of Opioid receptors; mu & kappa (P35372 whole entry, looked up): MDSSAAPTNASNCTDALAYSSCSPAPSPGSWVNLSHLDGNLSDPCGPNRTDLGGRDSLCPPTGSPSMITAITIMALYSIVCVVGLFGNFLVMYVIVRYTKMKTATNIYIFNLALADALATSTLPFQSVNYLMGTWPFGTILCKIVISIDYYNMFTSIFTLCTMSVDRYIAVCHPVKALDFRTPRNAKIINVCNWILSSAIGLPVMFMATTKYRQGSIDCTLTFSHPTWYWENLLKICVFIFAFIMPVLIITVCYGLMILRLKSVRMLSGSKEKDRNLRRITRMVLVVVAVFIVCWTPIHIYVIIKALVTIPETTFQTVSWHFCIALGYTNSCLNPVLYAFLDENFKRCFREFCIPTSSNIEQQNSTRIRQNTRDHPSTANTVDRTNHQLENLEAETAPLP
Sequence of Opioid receptors; mu & kappa (P41145 whole entry, looked up): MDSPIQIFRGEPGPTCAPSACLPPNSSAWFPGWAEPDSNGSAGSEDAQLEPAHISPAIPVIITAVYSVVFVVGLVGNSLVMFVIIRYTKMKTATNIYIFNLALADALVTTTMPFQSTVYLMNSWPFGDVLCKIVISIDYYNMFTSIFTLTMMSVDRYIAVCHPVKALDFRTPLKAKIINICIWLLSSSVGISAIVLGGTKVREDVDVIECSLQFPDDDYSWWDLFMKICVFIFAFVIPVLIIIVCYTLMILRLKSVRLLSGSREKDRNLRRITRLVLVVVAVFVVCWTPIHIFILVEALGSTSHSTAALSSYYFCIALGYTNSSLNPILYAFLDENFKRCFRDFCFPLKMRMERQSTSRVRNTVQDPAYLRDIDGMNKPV
Format: protein assay

Question: How did the Selectivity ratio turn out when `CCCCC(=N)NCCCNC(=O)C(CC(C)C)NC(=O)CNC(=O)[C@]1(c2ccccc2)CC1CN1CC[C@@]2(C)c3cc(O)ccc3CC1C2C` (some centres undefined) was run?
Answer: 192

Question: Which Selectivity ratio does the source give for `CCCCC(=N)NCCCNC(=O)C(CC(C)C)NC(=O)[C@]1(c2ccccc2)CC1CN1CC[C@@]2(C)c3cc(O)ccc3CC1C2C` (some centres undefined) here?
Answer: 16

Question: For `CC[C@H](C)[C@H](NC(=O)[C@H](CCCN=C(N)N)NC(=O)[C@H](CCCN=C(N)N)NC(=O)[C@]1(c2ccccc2)C[C@@H]1CN1CC[C@@]2(C)c3cc(O)ccc3CC1C2C)C(=O)OC` (some centres undefined), which Selectivity ratio is on record?
Answer: 58.7

Question: How did the Selectivity ratio turn out when `CCCCC(=N)NCCCCCNC(=O)C(CC(C)C)NC(=O)[C@]1(c2ccccc2)CC1CN1CC[C@@]2(C)c3cc(O)ccc3CC1C2C` (some centres undefined) was run?
Answer: 24.3

Question: How did the Selectivity ratio turn out when `CCCC(=N)NCCCCCNC(=O)C(CC(C)C)NC(=O)[C@]1(c2ccccc2)CC1CN1CC[C@@]2(C)c3cc(O)ccc3CC1C2C` (some centres undefined) was run?
Answer: 12.8

Question: Which Selectivity ratio does the source give for `CC(C)CC(NC(=O)CNC(=O)[C@]1(c2ccccc2)CC1CN1CC[C@@]2(C)c3cc(O)ccc3CC1C2C)C(=O)NCCCCCCN` (some centres undefined) here?
Answer: 101

Question: How did the Selectivity ratio turn out when `CCCC(=N)NCCCNC(=O)C(CC(C)C)NC(=O)CNC(=O)[C@]1(c2ccccc2)CC1CN1CC[C@@]2(C)c3cc(O)ccc3CC1C2C` (some centres undefined) was run?
Answer: 133

Question: For `CCC(=N)NCCCCCNC(=O)C(CC(C)C)NC(=O)[C@]1(c2ccccc2)CC1CN1CC[C@@]2(C)c3cc(O)ccc3CC1C2C` (some centres undefined), which Selectivity ratio is on record?
Answer: 14.8

Question: `CCCCC(=N)NCCCCNC(=O)C(CC(C)C)NC(=O)[C@]1(c2ccccc2)CC1CN1CC[C@@]2(C)c3cc(O)ccc3CC1C2C` (some centres undefined) was tested. Which Selectivity ratio did it give?
Answer: 18.3

Each molecule was assayed against Delta-type opioid receptor (Rattus norvegicus, UniProt P33533) (assay: Displacement of [3H]diprenorphine opioid receptor delta 1 on crude membrane fractions obtained from the whole rat brain (minus cerebellum)).
Sequence of Delta-type opioid receptor (P33533 whole entry): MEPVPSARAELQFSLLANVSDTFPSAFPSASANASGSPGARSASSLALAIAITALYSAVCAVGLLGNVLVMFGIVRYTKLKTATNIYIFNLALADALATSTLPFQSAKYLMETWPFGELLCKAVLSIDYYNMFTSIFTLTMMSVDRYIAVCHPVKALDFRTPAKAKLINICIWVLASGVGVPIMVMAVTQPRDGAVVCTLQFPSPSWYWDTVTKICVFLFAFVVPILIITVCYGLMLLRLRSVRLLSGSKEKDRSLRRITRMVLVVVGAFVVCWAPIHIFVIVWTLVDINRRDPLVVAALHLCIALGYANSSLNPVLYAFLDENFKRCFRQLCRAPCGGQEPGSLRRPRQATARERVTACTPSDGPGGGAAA
Format: tissue-based
How it was run: as §1, with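 “DAMGO” for “DADLE”, “µ” for “δ”, “DPDPE” for “DAMGO”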

Question: Which Ki does the source give for `CCCCC(=N)NCCCNC(=O)C(CC(C)C)NC(=O)CNC(=O)[C@]1(c2ccccc2)CC1CN1CC[C@@]2(C)c3cc(O)ccc3CC1C2C` (some centres undefined) here?
Answer: 4.95 µM

Question: Which Ki does the source give for `CC[C@H](C)[C@H](NC(=O)[C@H](CCCN=C(N)N)NC(=O)[C@H](CCCN=C(N)N)NC(=O)[C@]1(c2ccccc2)C[C@@H]1CN1CC[C@@]2(C)c3cc(O)ccc3CC1C2C)C(=O)OC` (some centres undefined) here?
Answer: > 25 µM

Question: `CCCCC(=N)NCCCCCNC(=O)C(CC(C)C)NC(=O)[C@]1(c2ccccc2)CC1CN1CC[C@@]2(C)c3cc(O)ccc3CC1C2C` (some centres undefined) was tested. Which Ki did it give?
Answer: 3.59 µM

Question: `CC(C)CC(NC(=O)CNC(=O)[C@]1(c2ccccc2)CC1CN1CC[C@@]2(C)c3cc(O)ccc3CC1C2C)C(=O)NCCCCCCN` (some centres undefined) was tested. Which Ki did it give?
Answer: 6.05 µM

Question: For `CC(C)CC(NC(=O)CNC(=O)[C@]1(c2ccccc2)CC1CN1CC[C@@]2(C)c3cc(O)ccc3CC1C2C)C(=O)NCCCNC(=N)N` (some centres undefined), which Ki is on record?
Answer: 3.72 µM

Question: Which Ki does the source give for `CCCC(=N)NCCCNC(=O)C(CC(C)C)NC(=O)CNC(=O)[C@]1(c2ccccc2)CC1CN1CC[C@@]2(C)c3cc(O)ccc3CC1C2C` (some centres undefined) here?
Answer: 9.54 µM

Species on record: Cavia porcellus
Assay: Ratio of affinity towards delta to kappa opioid receptor

Question: With `CCCCC(=N)NCCCNC(=O)C(CC(C)C)NC(=O)CNC(=O)[C@]1(c2ccccc2)CC1CN1CC[C@@]2(C)c3cc(O)ccc3CC1C2C` (some centres undefined) as the molecule, how does the Selectivity ratio read?
Answer: 275

Question: Which Selectivity ratio does the source give for `CCCCC(=N)NCCCCCNC(=O)C(CC(C)C)NC(=O)[C@]1(c2ccccc2)CC1CN1CC[C@@]2(C)c3cc(O)ccc3CC1C2C` (some centres undefined) here?
Answer: 36.6

Question: For `CC(C)CC(NC(=O)CNC(=O)[C@]1(c2ccccc2)CC1CN1CC[C@@]2(C)c3cc(O)ccc3CC1C2C)C(=O)NCCCCCCN` (some centres undefined), which Selectivity ratio is on record?
Answer: 76

Question: `CCCC(=N)NCCCNC(=O)C(CC(C)C)NC(=O)CNC(=O)[C@]1(c2ccccc2)CC1CN1CC[C@@]2(C)c3cc(O)ccc3CC1C2C` (some centres undefined) was tested. Which Selectivity ratio did it give?
Answer: 118
